Results taken from ChEMBL document CHEMBL1134962, “Facilely accessible multidrug resistance modulator derived from sucrose” (2002).

Assays:
Type in all cases: functional, Homo sapiens
KB 3-1 [1] = test: Cytotoxicity against KB-3-1 cells was determined when administered at 1 ug/mL
Summary of the method: (§1)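 Parental KB-3-1 cells grown in RPMI 1640 with glutamine, kanamycin and 10% newborn calf serum. 10,000 cells per well were preincubated 24 h at 37 °C in 5% CO2. The test sample was then added alone and incubated 48 h. MTT was added for 3 h, and the formazan was extracted with DMSO before the colorimetric read.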

KB 3-1 [2] = test: Cytotoxicity against KB-3-1 cells was determined when administered at 10 ug/mL; summary of the method: as §1
KB 3-1 [3] = test: Cytotoxicity against KB-3-1 cells was determined when administered at 3 ug/mL; summary of the method: as §1
KB [4] = test: Percentage inhibition of growth against KB-C2 cells in the presence of colchicine(0.1 ug/mL) was determined when administered at 3 ug/mL
Summary of the method: (§2)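 Multidrug-resistant KB-C2 cells were selected from KB-3-1 and kept in colchicine-containing RPMI 1640 with glutamine, kanamycin and 10% newborn calf serum. 10,000 cells per well were preincubated 24 h at 37 °C in 5% CO2. Colchicine plus the test sample were added together and incubated 48 h. Growth was read by MTT (3 h), with the formazan extracted in DMSO.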

KB [5] = test: Percentage inhibition of growth against KB-C2 cells in the presence of colchicine(0.1 ug/mL) was determined when administered at 1 ug/mL; summary of the method: as §2
KB [6] = test: Percentage inhibition of growth against KB-C2 cells in the presence of colchicine(0.1 ug/mL) was determined when administered at 10 ug/mL; summary of the method: as §2
KB [7] = test: Percentage inhibition of growth against KB-C2 cells in the presence of colchicine (0.1 ug/mL) was determined when administered at 3 ug/mL; summary of the method: as §2

SMILES | Growth inhibition (KB 3-1 [1]) [%] | Growth inhibition (KB 3-1 [2]) [%] | Growth inhibition (KB 3-1 [3]) [%] | Growth inhibition (KB [4]) [%] | Growth inhibition (KB [5]) [%] | Growth inhibition (KB [6]) [%] | Growth inhibition (KB [7]) [%]
CC(C)CC(=O)OC[C@H]1O[C@H](O[C@]2(COC(=O)CC(C)C)O[C@H](COC(=O)CC(C)C)[C@@H](OC(=O)CC(C)C)[C@@H]2OC(=O)CC(C)C)[C@H](OC(=O)CC(C)C)[C@@H](O)[C@@H]1O | 18 | 93 | 16 | 60 | 23 | 92 | –
CC(C)CC(=O)OC[C@H]1O[C@@](COC(=O)CC(C)C)(O[C@H]2O[C@H](CO)[C@@H](OC(=O)CC(C)C)[C@H](O)[C@H]2OC(=O)CC(C)C)[C@@H](OC(=O)CC(C)C)[C@@H]1OC(=O)CC(C)C | 2 | 40 | 10 | 79 | 39 | 88 | –
CC(C)CC(=O)OC[C@H]1O[C@@](COC(=O)CC(C)C)(O[C@H]2O[C@H](CO)[C@@H](O)[C@H](O)[C@H]2OC(=O)CC(C)C)[C@@H](OC(=O)CC(C)C)[C@@H]1OC(=O)CC(C)C | 10 | 92 | 21 | 76 | 40 | 93 | –
CC(C)CC(=O)OC[C@H]1O[C@@](COC(=O)CC(C)C)(O[C@H]2O[C@H](CO)[C@@H](O)[C@H](OC(=O)CC(C)C)[C@H]2OC(=O)CC(C)C)[C@@H](OC(=O)CC(C)C)[C@@H]1OC(=O)CC(C)C | 6 | 66 | 16 | 53 | 18 | 94 | –
CC(C)CC(=O)OC[C@H]1O[C@@](COC(=O)CC(C)C)(O[C@H]2O[C@H](COC(=O)CC(C)C)[C@@H](OC(=O)CC(C)C)C(OC(=O)CC(C)C)[C@H]2OC(=O)CC(C)C)[C@@H](OC(=O)CC(C)C)[C@@H]1OC(=O)CC(C)C (stereo partly specified) | 10 | 25 | 15 | 12 | 4 | 24 | –
CC(C)CC(=O)O[C@@H]1[C@@H](OC(=O)CC(C)C)[C@@H](O[C@]2(CO)O[C@H](CO)[C@@H](OC(=O)CC(C)C)[C@@H]2OC(=O)CC(C)C)O[C@H](CO)[C@H]1OC(=O)CC(C)C | 9 | 98 | 8 | – | 65 | 97 | 92
